Test results reported in ChEMBL document CHEMBL4602675, “The Marine Natural Product Manzamine A Inhibits Cervical Cancer by Targeting the SIX1 Protein” (J Nat Prod, 2020).

Tested on: Ca-Ski
Experiment: Cell cycle arrest in human CaSki cells assessed as accumulation at G0/G1 phase at 4 uM after 48 hrs by propidium iodide staining based flow cytometric analysis (reference value: 54.1%)
Format: functional
Procedure, shortened: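 Cells in DMEM/10% FBS at 37 °C, 5% CO2 were given 4 μM for 24, 48 or 72 h, with DMSO as control. After trypsinization they were fixed in chilled 70% ethanol on ice for 30 min, treated with RNase A (1 mg/mL) for 30 min at room temperature, and stained with PI (20 μg/mL). At least 10 000 events were read by flow cytometry to give sub-G1, G0/G1, S and G2/M fractions; mean ± SEM.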

`O[C@]12C=C(c3nccc4c3[nH]c3ccccc34)[C@@H]3CCN(CCCC/C=C\CC1)C[C@@]31C[C@@H]3/C=C\CCCCN3[C@H]12` [MANZAMINE A] gave an Activity of 82.4%.
